Source: PubChem (several laboratories)
ABCG2 inh: human ABCG2 inhibition, ABCB1 as counter-screen | IgMXP3 cells, JC-1 efflux, flow cytometry | Q9UNQ0 | inhibition, % at 6.6 µM | AID 1325 | 0.1% of 190,000 active;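 active = inhibition above 80%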
Target sequence (Q9UNQ0 whole entry, looked up): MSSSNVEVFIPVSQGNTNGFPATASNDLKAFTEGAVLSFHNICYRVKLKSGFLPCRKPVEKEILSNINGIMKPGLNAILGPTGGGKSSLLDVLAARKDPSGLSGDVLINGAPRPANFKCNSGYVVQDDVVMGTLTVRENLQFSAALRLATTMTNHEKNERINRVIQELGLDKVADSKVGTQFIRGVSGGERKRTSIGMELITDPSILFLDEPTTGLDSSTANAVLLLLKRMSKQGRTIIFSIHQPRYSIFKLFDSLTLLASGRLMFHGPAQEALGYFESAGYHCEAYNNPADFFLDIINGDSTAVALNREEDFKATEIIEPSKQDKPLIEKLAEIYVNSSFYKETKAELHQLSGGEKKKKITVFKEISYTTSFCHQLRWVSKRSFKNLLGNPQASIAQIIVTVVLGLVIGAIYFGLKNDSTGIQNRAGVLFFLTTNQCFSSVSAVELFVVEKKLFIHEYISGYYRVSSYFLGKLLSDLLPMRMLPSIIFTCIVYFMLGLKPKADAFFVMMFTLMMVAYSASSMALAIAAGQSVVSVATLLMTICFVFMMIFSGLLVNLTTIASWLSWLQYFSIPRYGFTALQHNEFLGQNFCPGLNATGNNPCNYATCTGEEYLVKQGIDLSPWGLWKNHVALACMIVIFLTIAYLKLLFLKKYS
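System: two drug-resistant human cell lines, ABCG2 and ABCB1; controls: nicardipine high and DMSO low controls; times: 10 min exposure at 25 °C with rotation, no wash; detection: flow cytometry of retained JC-1 fluorescence; read-out basis: percent efflux inhibition, scaled nicardipine 100% to DMSO 0%; doses: one concentration, 6.6 µM final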
Lmaj promast: Leishmania major promastigote growth inhibition. Leishmania major promastigotes, resazurin fluorescence viability. inhibition, % at 10 µM. 9% of 200,000 active. AID 1063;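 note: promastigotes grown with compound for 44 hours at 28 °C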
GSH bead fluor: compound fluoresces at 488/530 nm on GSH beads. GSH beads flow cytometry, compound fluorescence 488/530 nm; hits give high values. fluorescence (KMESF) at 10 µM. 0.25% of 190,000 active. AID 1776; in the data active = fluorescence above about 89;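 note: glutathione beads carrying GST-tagged Bcl family fusion proteins plus one bare bead set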
PKD1 inh: inhibitors of human PKD1 kinase; Q15139; PKD1 kinase fluorescence polarization assay; inhibition, % (concentration not given with the values); 0.056% of 200,000 active
ABCB1 block: human ABCB1 inhibition, ABCG2 as counter-screen; P08183; inhibition, % at 6.6 µM; CCRF-Adr cells, JC-1 efflux, flow cytometry; 0.067% of 190,000 active; in the data active = inhibition above about 40%;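 note: higher value means more JC-1 retained so stronger ABCB1 efflux block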
Avidin fluor: compound fluoresces at 488/530 nm on avidin beads; 0.38% of 220,000 active; compound fluorescence 488/530 nm, flow cytometry; hits give high values; fluorescence (KMESF) at 10 µM; in the data active = fluorescence above about 47
Large screens that a line does not name were inactive. Many of the other results were omitted from the sample, so hits are more common in it than they were. Cut-off read from the data, not from the text of the source, unless noted: active = inhibition above about 50%; inactive = the rest.

COc1ccccc1/C=N/Nc1cc(N(C)C)nc(N(C)C)n1	Lmaj promast 83.6
O=C(/C=C/c1cccs1)N1CCN(c2ccc(O)cc2)CC1	Lmaj promast 76
Cc1noc(C)c1S(=O)(=O)N1CCC(C(=O)Nc2ccc(OC(F)(F)F)cc2)CC1	Lmaj promast 99.6
C[n+]1c2n(c3ccccc31)N=C(c1ccc(Br)cc1)CS2	Lmaj promast 97
COc1ccc(/C=N/Nc2cc(C)nc(N3CCOCC3)n2)cc1	none (no result: ABCG2 inh, Lmaj promast, GSH bead fluor, PKD1 inh, ABCB1 block)
COc1ccc(NC(=S)N2CCCC(c3nc4ccc(C)cc4[nH]3)C2)cc1 (configuration not stated)	Lmaj promast 94
CC(C)OC(=O)NCCOC(=O)Nc1ccccc1Cl	none
CN(CCO)c1ccc(-c2nn(C)c(=O)c3ccccc23)cc1[N+](=O)[O-]	none (no result: ABCG2 inh, Lmaj promast, GSH bead fluor, PKD1 inh, ABCB1 block)
CCOc1cc(CNCC(C)C)cc(Cl)c1OCc1ccccc1	Lmaj promast 89.2
Cc1ccc(-c2cc(C(F)F)n3ncc(C(=O)N4CCN(c5cccc(C)c5C)CC4)c3n2)cc1	Lmaj promast 57.5
COc1ccc(Nc2ccc(N3C(=O)CC(C)C3=O)cc2[N+](=O)[O-])cc1OC (configuration not stated)	none
O=C(CCn1cnc(-c2ccccc2)c1-c1ccccc1)N/N=C/c1ccccc1O	Lmaj promast 98.5
O=C(Nc1ccccn1)C(=O)Nc1ccccn1	none (no result: ABCG2 inh, Lmaj promast, GSH bead fluor, PKD1 inh, ABCB1 block)
CCOCCN1CCN(C(=O)CN2CCCC2=O)CC1	none
O=C(c1ccc2c(c1)OCO2)C1CCCN(Cc2ccc3nsnc3c2)C1 (configuration not stated)	Lmaj promast 91.8
CC1=C(C(=O)OCc2ccccc2)C(c2ccsc2)C(C#N)=C(N)O1 (configuration not stated)	none
S=c1[nH]nc(-c2ccc3ccccc3n2)n1-c1cc(Cl)cc(Cl)c1	none
CCc1nc(N2CCCC2C(=O)O)c2oc3ccccc3c2n1 (configuration not stated)	none
CCOC(=O)Nc1ccc(=O)n(Cc2c(Cl)cccc2Cl)c1	none
CCOC(=O)C1CCN(CCC(=O)Nc2ccc(C)c(C)c2)CC1	Lmaj promast 88
Cc1ccccc1Nc1nc(N)nc(COC(=O)C2CCCCC2)n1	none
Cn1c(Cc2ccc3c(c2)OCO3)nnc1SCC(=O)NC1CCCC1	none
CN(C)c1ccc(/C=C/C(=O)c2ccc3c(c2)OCCO3)cc1[N+](=O)[O-]	Lmaj promast 92
Cc1ccc(N=N/C(=C\O)C(=O)c2ccncc2)cc1	none
NS(=O)(=O)c1ccc(NC(=O)/C=C/c2ccccc2[N+](=O)[O-])cc1	Lmaj promast 69
O=C(Nc1nc2ccccc2s1)C1CCCN1S(=O)(=O)c1ccc(Cl)cc1 (configuration not stated)	Lmaj promast 99.3
CC1(C)CC(=O)C(N=Nc2cccc(F)c2C#N)=C(O)C1	none (no result: ABCG2 inh, Lmaj promast, GSH bead fluor, PKD1 inh, ABCB1 block)
CN(C)c1ccc(N=Nc2ccccc2C(=O)OCC(=O)NC2CCCC2)cc1	none
Clc1ccc(OCCCCCN2CCCC2)c(Br)c1	Lmaj promast 98
CC(C)OC(=O)c1cc(NC(=S)Nc2ccc([N+](=O)[O-])cc2)cc(C(=O)OC(C)C)c1	Lmaj promast 100
Cc1ccccc1NC(=S)N/N=C/C(C)c1ccccc1 (configuration not stated)	Lmaj promast 96.6
C/C(Cc1ccccc1)=N\NC(=O)CNC(=O)c1ccccc1Br	Lmaj promast 61.5
O=C1C=C(NNC(=O)c2ccccc2Br)CCC1	none
CCCCn1c(N)c(N(CCC(C)C)C(=O)CSc2nnc(C)s2)c(=O)[nH]c1=O	none
Cc1cccc(OCCCn2ccnc2)c1	Lmaj promast 98
O=C(CSc1ncccc1-c1nc2ccccc2[nH]1)Nc1ccc2c(c1)OCCO2	Lmaj promast 73
Cc1ccc2nc(-c3ccccn3)c(Nc3ccccc3C)n2c1	Lmaj promast 100.5
COC(=O)C1=C(N)c2c(F)cccc2C1(C#N)c1ccc(F)cc1 (configuration not stated)	Lmaj promast 51
CC(C)C(c1nnnn1C1CCCC1)N1CCc2ccccc21 (configuration not stated)	none
O=C(COc1ccccc1[N+](=O)[O-])N/N=C/C=C/c1ccco1	none
Nc1ccc(C(=O)OCC(=O)c2cccc([N+](=O)[O-])c2)cc1	none
Cc1ccc(C)c(Cn2c(C(=O)OC(C)C)cc3c2ccn3C)c1	Lmaj promast 95
O=C(Nc1ccc2snnc2c1)N1CCSCC1	none
COc1ccc(C(C#N)N2N=C(c3ccccc3)CC2c2ccccc2)cc1OC (configuration not stated)	Lmaj promast 100
O=C(N/N=C/c1cc([N+](=O)[O-])ccc1O)c1c[nH]c2ccccc12	none (no result: ABCG2 inh, Lmaj promast, GSH bead fluor, PKD1 inh, ABCB1 block)
COc1ccc(C2=NN(C(C#N)c3ccc(OC)cc3)C(c3ccccc3)C2)cc1 (configuration not stated)	Lmaj promast 69
C[C@@]12CC(=O)NC1N(C(=O)c1cccc(C(F)(F)F)c1)C(c1ccccc1OC(=O)c1cccc(C(F)(F)F)c1)C2 (some centres not stated)	none
Cc1onc(-c2ccccc2)c1NC(=O)N(Cc1ccccc1)C(C)C	none (no result: ABCG2 inh, Lmaj promast, GSH bead fluor, PKD1 inh, ABCB1 block)
CC(=O)NC(c1ccc([N+](=O)[O-])cc1)c1c(O)ccc2ccccc12 (configuration not stated)	none
CC(C)OC(=O)c1cc2c(ccn2C)n1CC(=O)N(Cc1ccccc1)c1ccc(F)cc1	Lmaj promast 99
O=[N+]([O-])c1ccc(/C=C/C2=NN(c3ccccc3)C(c3ccco3)C2)cc1 (configuration not stated)	ABCG2 inh active, ABCB1 block active, Avidin fluor 186
O=C(c1ccccc1)c1ccc(C(=O)N2CCOCC2)cc1	none
O=C(Nc1cc(C(F)(F)F)ccc1N1CCOCC1)c1ccco1	none
CC(=O)c1c(C)nc2ccccc2c1N	Lmaj promast 95.8
Cc1ncc(CN2CCCC(CCC(=O)NCc3ccccc3F)C2)s1 (configuration not stated)	Lmaj promast 77.2
N#Cc1cc2c(nc1Cl)CCC2	none (no result: ABCG2 inh, Lmaj promast, GSH bead fluor, PKD1 inh, ABCB1 block)
OCCC1CN(Cc2ccc(Oc3ncccn3)cc2)CCN1C1CCCCC1 (configuration not stated)	Avidin fluor 159 (no result: ABCG2 inh, Lmaj promast, GSH bead fluor, PKD1 inh, ABCB1 block)
CCC(C)NS(=O)(=O)c1ccc(NC(=O)c2ccc([N+](=O)[O-])cc2Cl)cc1 (configuration not stated)	none
CCCCCCCCNC(=S)NCCN1CCCCC1	Lmaj promast 97
Brc1ccc(C2=NC(Cc3ccccc3)CO2)cc1 (configuration not stated)	none
CCc1ccc(NC(=O)N(C2CCCCC2)C(C)c2cccnc2)cc1 (configuration not stated)	Lmaj promast 90
Cc1ccc(NC(=O)Nc2cc(S(C)(=O)=O)ccc2Cl)cc1	none (no result: ABCG2 inh, Lmaj promast, GSH bead fluor, PKD1 inh, ABCB1 block)
O=C(CCCn1c(=O)oc2ccccc21)NC1CCCCCC1	none
CCC(c1nnnn1C1CCCC1)N1CCC(C(N)=O)CC1 (configuration not stated)	none
O=C1ON=C(c2ccccc2)/C1=C\c1ccco1	none (no result: ABCG2 inh, Lmaj promast, GSH bead fluor, PKD1 inh, ABCB1 block)
Cc1ccc(Nc2cc(C)nc(N3CCOCC3)n2)c(C)c1	Lmaj promast 75.6
COc1cc(/C=N/Nc2nc(N3CCCCC3)nc(N3CCCCC3)n2)ccc1OC(=O)c1ccco1	Lmaj promast 60
Cc1ccc(C)c(S(=O)(=O)NCc2ccc(C(=O)NCc3ccccn3)cc2)c1	none
